Runt-CBFb FRET: Runt domain-CBFb interaction inhibition. inhibition, % at 20 µM. Q01196+Q13951. Cerulean-Runt/Venus-CBFb FRET ratio 530/480, 1 h. AID 1496. 0.46% of 220,000 active;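 active = inhibition over about 50% at 20 µM in the single-dose screen, limit read from the data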
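System: Cerulean-labeled Runt domain protein | Quantity: 100 nM of each labeled protein | Schedule: 1 h compound exposure, room temperature | Detection: Fluorescence energy transfer, 422 nm excitation, 530/480 nm emission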
Hck Nef HTS: inhibitors of human Hck kinase activated by Nef | P08631 | Recombinant Hck-YEEI plus Nef, Z-Lyte FRET kinase assay | inhibition, % at 20 µM | 0.68% of 220,000 active | AID 463187;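 active = Hck-Nef kinase inhibition above about 50%, limit read from the data; inactive = inhibition below that limit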
eIF4E-4G inh: blocks eIF4E binding to eIF4G. inhibition, % at 21.7 µM. TR-FRET eIF4E-eIF4GI(517-606) binding, 2 h. 0.37% of 220,000 active. AID 782. P63073+Q04637;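 active = inhibition above about 30%, limit read from the data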
PERK inhibitor: inhibitors of human PERK kinase. Q9NZJ5. CHO PERK-DD fusion, SEAP luminescence translation reporter. inhibition, % at 5.6 µM. AID 1416. 0.17% of 220,000 active;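 active = inhibition above the mean inhibition of all tested compounds plus 3 SD, set separately per screening campaign, cut at about 2.9% in these data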;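 note: PERK kinase domain activated by AP20187 dimerizer at 100 nM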
Runt-SMMHC FRET: blocks binding of human RUNX1 Runt domain to CBFb-SMMHC; inhibition, % at 20 µM; AID 1434; Q01196+Q13951; 0.74% of 220,000 active; Cerulean-Runt/Venus-CBFb-SMMHC FRET ratio 530/480, 1 h;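 active = mean inhibition across duplicate retests at 20 µM reaching about 50%, limit read from the data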;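 note: inhibitors lower the FRET ratio by blocking Runt binding to CBFb-SMMHC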
RanGTP-Imp inh: disruptors of Ran-importin-beta complex formation – biochemical, FRET, CFP-Ran, YFP-importin-beta, homogeneous, primary screen; cell-free CFP-Ran/YFP-importin-beta FRET ratio; AID 2216; 1.1% of 300,000 active; inhibition, % (test concentration not listed);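 active = more than half of the replicate wells show a fall in the fluorescence ratio signal beyond about 16%, limit read from the data, passing the limit was not always enough; inconclusive = exactly half of the replicate wells pass the set limit; inactive = fewer than half of replicates pass the limit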
YIC FRET counter: counter-screen YIC FRET for RanGTP-importin-beta inhibitors; shares compounds with RanGTP-Imp inh; Purified YIC probe, intramolecular FRET ratio YFP/CFP; IC50, µM; 40% of 1,000 active;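 active = fitted half-maximal inhibitory concentration no more than tenfold above the top dose tested; inconclusive = flat fit with 30 to 70% activity, or poor fit; inactive = half-maximal concentration beyond tenfold above the top dose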
Hck-Nef confirm: Hck-Nef kinase inhibition, confirmation; shares compounds with Hck Nef HTS; calls only at 10 µM; 28% of 1,300 active; Recombinant Hck-YEEI:Nef, Z-Lyte FRET kinase assay; AID 463188;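 active = average inhibition of at least 50%, with Z-scores no higher than 3 in both the phospho-tyrosine peptide and fluorescence counterscreens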
Hits are given with their value; n = inactive; u = inconclusive; x = not tested or not shown. In the library only some 2.2% were active in any assay of this set; here they are far more common.

SMILES	Runt-CBFb FRET	Hck Nef HTS	eIF4E-4G inh	PERK inhibitor	Runt-SMMHC FRET	RanGTP-Imp inh	YIC FRET counter	others
CN(C)c1oc(-c2cccs2)nc1C#N	n	n	n	n	n	24	n
CCOC(=O)N1CC=C2C(C#N)=C(N)C(C#N)(C#N)[C@H](c3ccccc3OCC)[C@H]2C1	n	n	n	n	n	n	x
Cc1ccc(OCC(=O)N2CCCCCC2)c(C)c1	n	n	n	n	n	17	n
CCO[C@H]1OC(C(=O)NC2CC2)=C[C@@H](C)[C@@H]1CCCO	n	n	n	n	n	n	x
CCc1ccc(CN2CCC(Oc3ccc(C(=O)N4CCCC4)cc3)CC2)cc1	x	x	x	x	x	n	x
COCCNC(=O)/C(C#N)=C/c1c(N2CCN(c3ccc(OC)cc3)CC2)nc2c(C)cccn2c1=O	x	x	x	x	x	18.7	46.5
Cc1ccccc1NC(=O)/C(C#N)=C\c1cn(CC(=O)O)c2ccccc12	x	n	n	n	x	20	51
CC1=NN(C(=O)c2ccccc2)C(O)(c2ccc(Br)cc2)C1 (stereo not drawn)	n	n	n	n	n	24	n
CC(C)OC(=O)c1nnn(-c2nonc2N)c1CN1CCCCCC1	n	n	n	n	n	24	n
CC1=C(C(=O)OC(C)C)C(c2cccnc2)C2=C(CC(C)(C)CC2=O)N1 (stereo not drawn)	77.4	n	n	n	101.7	18.7	23.2
CC(C)(C)NC(=O)NC12CC3CC(CC(C3)C1)C2	n	n	n	n	n	n	x
CN1CCCN(Cc2cccc3ccccc23)CC1	x	x	x	x	x	22	n
CCN(CC)C(=O)COc1ccc2c3c(c(=O)oc2c1C)CCCC3	x	x	x	x	x	n	x
Fc1ccc(-n2c(CN3CCCCC3)n[nH]c2=S)cc1	n	n	n	n	n	n	x
COc1ccc(C)cc1S(=O)(=O)N1CCN(Cc2ccccc2)CC1	n	n	n	n	n	n	x
N#Cc1cc2c(ccc3ccccc32)oc1=O	85	n	n	n	n	38	n
Cc1ccc(C2=CC(c3ccccc3)n3ncnc3N2)c(C)c1 (stereo not drawn)	x	x	x	x	x	19	n
COc1cccc(-c2coc3c(C)c4oc(=O)c(CC(=O)O)c(C)c4cc23)c1	x	x	x	x	x	23.6	n
CCOC(=O)c1nc(Nc2cc(C)cc(C)c2)c2ccccc2n1	n	n	n	n	n	n	x
Cc1oc2c(CN(C)C)c(O)ccc2c(=O)c1-c1cscn1	n	n	n	n	n	u	x
CCOc1ccc(C2C(C(=O)OC)=CN(CCOC)C=C2C(=O)OC)cc1	102	58	n	n	107	21	15
O=C(O)c1c2c(nc3ccccc13)/C(=C/c1ccc(OC(F)F)cc1)CCC2	x	x	x	x	x	31	n
CCOc1ccc(CN2CCN(Cc3cccn3-c3cccnc3)CC2CCO)cc1 (stereo not drawn)	n	n	n	n	n	n	x
COc1ccc(Br)cc1/C=C/C(=O)NC(=S)Nc1ccc(CN2CCOCC2)cc1	x	x	x	x	x	50	n
CCN(Cc1ccncc1)C(=O)c1ccc(Br)o1	x	x	x	x	x	n	x
SMILES	Runt-CBFb FRET	Hck Nef HTS	eIF4E-4G inh	PERK inhibitor	Runt-SMMHC FRET	RanGTP-Imp inh	YIC FRET counter	others
CC1CCCCN1Cc1c(O)ccc2c(=O)c(-c3nc4ccccc4s3)coc12 (stereo not drawn)	n	n	n	n	n	38.0	<0.38
COc1cc(/C(O)=C(\C#N)c2nc3ccccc3[nH]2)cc(OC)c1OC	x	x	x	x	x	40.3	7.43
CC(C)c1cc(N2CCN(C(=O)c3ccco3)CC2)n2c(nc3ccccc32)c1C#N	n	n	n	n	x	u	16.1
Cc1ccc(C(C(=O)NCc2ccccc2)N(Cc2ccco2)C(=O)c2snc(C(N)=O)c2N)o1 (stereo not drawn)	x	x	x	x	x	n	x
C=CCc1ccccc1OCC(=O)O	n	n	n	n	n	n	x
CC(C)c1ccc(CN2CCC(Oc3ccc(C(=O)N4CCCC4)cc3)CC2)cc1	x	x	x	x	x	21.1	n
COCCn1c(=O)[nH]c2cc(C(=O)NCC3CCCO3)ccc2c1=O (stereo not drawn)	n	n	n	n	n	n	x
Cn1cc(SCC(N)=O)c2ccccc21	n	n	n	n	n	u	x
O=C(c1cccc(-c2ccccc2)c1)N1CC[C@@H](N2CCC(O)CC2)[C@H](O)C1	x	x	x	x	x	24.6	n
CSc1nsc2nc(=O)c(/C=C3\C=Nc4ccccc43)c(N)n12	n	n	n	n	51	26	28
OCCC1CN(Cc2cccn2-c2cccnc2)CCN1Cc1ccc(F)cc1 (stereo not drawn)	n	n	n	n	n	26.9	n
Cc1cc(-c2cc(-c3ccc(Cl)cc3)on2)nc(NCC2CC2)n1	n	n	n	x	n	n	x
C[C@@H]1CCCCO[C@H](CN(C)Cc2ccc3c(c2)OCO3)[C@@H](C)CN([C@H](C)CO)C(=O)c2cc(NC(=O)CCCN(C)C)ccc2O1	x	x	x	x	x	x	n
O=C1CCCN2N=C(SCC(=O)N3N=C(c4ccc(Br)cc4)CC3c3ccc(F)cc3)SC2=N1 (stereo not drawn)	n	n	n	n	n	20	n
CC(O)Cn1c(N2CCCC2)nc2c1c(=O)n(C)c(=O)n2C (stereo not drawn)	x	x	x	x	x	n	x
CCN(CC)c1ccc2c(c1)OC(N)=C(C#N)C2c1cccnc1 (stereo not drawn)	x	n	n	n	n	n	x
COc1ccccc1C1C(C(N)=O)=C(C)Nc2ncnn21 (stereo not drawn)	n	n	n	n	n	23	n
COC(=O)/C(C#N)=C/c1c(N2CCN(c3ccccc3)CC2)nc2ccccn2c1=O	x	x	x	x	x	n	x
CCCCN(C(=O)COC(=O)COc1c(C)cc(C)cc1C)c1c(N)n(CCC)c(=O)[nH]c1=O	x	x	x	x	x	n	x
Cc1cccn2c(=O)c(/C=C(\C#N)C(N)=O)c(Oc3ccccc3)nc12	n	n	n	n	118.8	24.7	1.58
CN1CCc2c(sc(NC(=O)c3ccc(S(=O)(=O)N4CCOCC4)cc3)c2C(N)=O)C1	n	n	n	n	n	19.3	46
CCn1c(O)c(/C=C2\C=Nc3ccccc32)sc1=O	n	n	n	n	n	n	x
Cc1ccc2cc(C#N)c(N3CCCN(S(=O)(=O)c4ccc(F)cc4)CC3)nc2c1	n	n	n	n	n	18	25
Cc1cc(C)c2c(c1)/C(=c1/sc3n(c1=O)CN(c1ccccc1)CN=3)C(=O)N2	n	54	n	n	n	54	n	Hck-Nef confirm=n
CCCOc1ccc(-c2nc(C#N)c(N3CCN(CC)CC3)o2)cc1	n	n	n	n	n	n	x

High-throughput results (PubChem BioAssay)
